For 26 compounds, IC50, Ratio IC50 and Activity results are on record in ChEMBL document CHEMBL1142952, “Design, synthesis, and activity of 2-imidazol-1-ylpyrimidine derived inducible nitric oxide synthase dimerization inhibitors” (J Med Chem, 2007).

pIC50: −log10 of the molar value. Calls of active or inactive are those of the source. How the calls were made is not given here.

For assay [1], the target named is Nitric oxide synthase, inducible (Homo sapiens, UniProt P35228). Kind of assay: Inhibition of cytokine-induced iNOS expressed in human A172 cells assessed as inhibition of NO formation. Format: cell-based, A 172.
The subject of assay [2] is BSC-1. As to the kind of experiment: Selectivity ratio, IC50 for ecNOS/IC50 for iNOS using vaccinia virus-induced system in BSC1 cells. Format: cell-based. Conditions: Homo sapiens. Put shortly: (§1)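 For each compound, the IC50 against bcNOS (b/i) or ecNOS (e/i) is divided by the iNOS IC50 from the same BSC-1 vaccinia system.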
Assay [3] in a line: Inhibition of vaccinia virus system-induced human NOS expressed in BSC1 cells. As to conditions: bsc-1. In kind it is cell-based.
Assay [4] relates to BSC-1. As to the kind of experiment: Selectivity ratio, IC50 for bcNOS/IC50 for iNOS using vaccinia virus-induced system in BSC1 cells. In kind it is cell-based. As to conditions: Homo sapiens. Put shortly:
as §1

Assay [5] concerns the target Nitric oxide synthase, inducible (Rattus norvegicus) (UniProt Q06518). Kind of assay: Activity against rat cerebellum iNOS upto 1 uM.

Sequence of Nitric oxide synthase, inducible (Rattus norvegicus) (Q06518 whole entry): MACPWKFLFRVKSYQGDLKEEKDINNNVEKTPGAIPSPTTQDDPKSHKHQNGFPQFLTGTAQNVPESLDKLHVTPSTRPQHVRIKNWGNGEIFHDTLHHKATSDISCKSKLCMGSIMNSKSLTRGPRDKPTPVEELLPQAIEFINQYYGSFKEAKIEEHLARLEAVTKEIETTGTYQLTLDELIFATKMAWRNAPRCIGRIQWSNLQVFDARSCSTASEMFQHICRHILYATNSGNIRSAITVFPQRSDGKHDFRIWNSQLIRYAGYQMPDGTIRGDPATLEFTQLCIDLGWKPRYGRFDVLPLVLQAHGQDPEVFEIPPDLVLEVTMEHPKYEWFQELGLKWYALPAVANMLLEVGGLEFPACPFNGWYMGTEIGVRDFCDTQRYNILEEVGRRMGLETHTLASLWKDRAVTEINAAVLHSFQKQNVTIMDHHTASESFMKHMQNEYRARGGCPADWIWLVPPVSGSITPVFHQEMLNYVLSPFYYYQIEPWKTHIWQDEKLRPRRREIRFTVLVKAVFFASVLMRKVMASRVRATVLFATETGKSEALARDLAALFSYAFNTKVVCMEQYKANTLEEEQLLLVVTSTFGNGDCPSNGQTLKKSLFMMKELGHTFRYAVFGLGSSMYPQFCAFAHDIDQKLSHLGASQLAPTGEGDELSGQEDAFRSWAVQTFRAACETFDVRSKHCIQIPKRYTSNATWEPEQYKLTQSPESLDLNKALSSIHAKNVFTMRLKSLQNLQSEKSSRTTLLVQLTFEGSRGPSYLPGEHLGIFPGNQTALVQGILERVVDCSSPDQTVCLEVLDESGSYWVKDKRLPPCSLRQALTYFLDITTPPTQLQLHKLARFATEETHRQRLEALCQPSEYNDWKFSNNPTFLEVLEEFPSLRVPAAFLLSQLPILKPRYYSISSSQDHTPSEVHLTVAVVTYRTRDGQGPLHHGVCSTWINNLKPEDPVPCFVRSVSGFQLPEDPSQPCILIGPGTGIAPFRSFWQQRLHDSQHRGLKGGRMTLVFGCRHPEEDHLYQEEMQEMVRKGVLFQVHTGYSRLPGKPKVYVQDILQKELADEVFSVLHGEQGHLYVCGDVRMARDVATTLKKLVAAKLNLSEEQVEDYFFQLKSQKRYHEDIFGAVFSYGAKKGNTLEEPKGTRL
Sequence of Nitric oxide synthase, inducible (P35228 whole entry): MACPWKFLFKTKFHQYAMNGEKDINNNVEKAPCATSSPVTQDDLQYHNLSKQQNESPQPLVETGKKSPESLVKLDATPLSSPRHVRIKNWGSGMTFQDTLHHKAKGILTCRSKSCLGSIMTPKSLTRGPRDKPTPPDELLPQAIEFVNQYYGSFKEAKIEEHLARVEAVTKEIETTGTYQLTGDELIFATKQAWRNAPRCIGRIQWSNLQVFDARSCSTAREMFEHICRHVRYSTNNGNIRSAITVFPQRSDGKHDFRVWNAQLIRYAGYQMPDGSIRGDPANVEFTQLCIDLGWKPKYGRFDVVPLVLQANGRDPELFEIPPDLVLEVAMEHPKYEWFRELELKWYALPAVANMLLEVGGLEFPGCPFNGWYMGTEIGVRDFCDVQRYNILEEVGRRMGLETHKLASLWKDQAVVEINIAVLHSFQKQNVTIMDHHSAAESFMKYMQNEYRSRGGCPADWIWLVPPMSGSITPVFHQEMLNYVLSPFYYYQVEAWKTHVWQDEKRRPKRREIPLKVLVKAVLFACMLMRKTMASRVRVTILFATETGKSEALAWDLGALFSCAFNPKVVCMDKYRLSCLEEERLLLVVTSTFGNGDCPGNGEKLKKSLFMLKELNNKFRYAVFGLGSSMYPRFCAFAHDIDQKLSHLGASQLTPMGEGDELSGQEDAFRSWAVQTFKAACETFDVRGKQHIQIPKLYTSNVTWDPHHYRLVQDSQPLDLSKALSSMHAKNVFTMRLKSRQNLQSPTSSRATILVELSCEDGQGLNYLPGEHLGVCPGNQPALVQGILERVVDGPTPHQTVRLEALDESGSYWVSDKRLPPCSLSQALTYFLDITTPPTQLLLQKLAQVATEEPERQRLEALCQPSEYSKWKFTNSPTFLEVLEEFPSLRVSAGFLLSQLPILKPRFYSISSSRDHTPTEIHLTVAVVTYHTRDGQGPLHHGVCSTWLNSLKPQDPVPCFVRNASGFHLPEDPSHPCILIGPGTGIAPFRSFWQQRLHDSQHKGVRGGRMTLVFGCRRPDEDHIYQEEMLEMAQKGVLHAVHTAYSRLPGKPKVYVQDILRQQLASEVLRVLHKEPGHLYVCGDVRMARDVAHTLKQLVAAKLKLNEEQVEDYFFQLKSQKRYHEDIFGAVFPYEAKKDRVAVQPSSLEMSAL

Take `CC(=O)N1CCN(c2cc(C)nc(-n3ccnc3)n2)CC1CC(=O)NCc1ccc2c(c1)OCO2` (stereo unspecified): the pIC50 in assay [1] is 8.07; in assay [3], 6.47. The Ratio IC50 in assay [2] was greater than 320; in assay [4] it was greater than 32. The result in assay [5] was inactive.
`CN1CCN(c2ccnc(-n3ccnc3)n2)C(CC(=O)NCc2ccc3c(c2)OCO3)C1` (stereo unspecified): the negative logarithm of the IC50 (pIC50) is 9.32 in assay [1] and 7.96 in assay [3]. Besides, the results for the Ratio IC50 in assay [2] and in assay [4] were 1300 and 2, respectively. Besides, the result in assay [5] was inactive.
The like results for `O=C(CC1CCCCN1c1cc(C(F)(F)F)nc(-n2ccnc2)n1)NCc1ccc2c(c1)OCO2` (stereo unspecified) were, in that order, 6.74, 6.49, greater than 310, greater than 31 and “inactive”.
The like results for `CS(=O)(=O)N1CCN(c2ccnc(-n3ccnc3)n2)C(CC(=O)NCc2ccc3c(c2)OCO3)C1` (stereo unspecified) were, in that order, 9.15, 7.13, greater than 1000, 12 and “inactive”.
For the compound `O=C(CC1CN(S(=O)(=O)c2ccccc2)CCN1c1ccnc(-n2ccnc2)n1)NCc1ccc2c(c1)OCO2` (stereo unspecified), the pIC50 in assay [1] is 8.57; in assay [3], 7.47. For the same compound, the Ratio IC50 was found to be 1100 in assay [2] and 9 in assay [4]. Moreover, the outcome in assay [5] was inactive.
In the case of `O=C(CC1CCCCN1c1nccc(-n2ccnc2)n1)NCc1ccc2c(c1)OCO2` (stereo unspecified), the results for the negative-log IC50 (pIC50) in assay [1] and in assay [3] were 7.28 and 6.66, respectively. Moreover, the figures for the Ratio IC50 in assay [2] and in assay [4] were greater than 500 and 6, respectively. Besides, the result in assay [5] was inactive.
As for `O=C(CC1CN(Cc2ccccc2)CCN1c1ccnc(-n2ccnc2)n1)NCc1ccc2c(c1)OCO2` (stereo unspecified), the values for the negative logarithm of the IC50 (pIC50) in assay [1] and in assay [3] were 9.00 and 7.89, respectively. Further, the Ratio IC50 was found to be 770 in assay [2] and 7 in assay [4]. The result in assay [5] was inactive.
Regarding `CNC(=O)N1CCN(c2ccnc(-n3ccnc3)n2)C(CC(=O)NCc2ccc3c(c2)OCO3)C1` (stereo unspecified), the pIC50 in assay [1] was 9.00; in assay [3], 6.35. For the same compound, the Ratio IC50 in assay [2] was greater than 250; in assay [4] it was 4. In addition, the result in assay [5] was inactive.
The like results for `COc1cccc(CNC(=O)CC2CCCCN2c2ccnc(-n3ccnc3)n2)c1` (stereo unspecified) were, in that order, 8.43, 6.64, greater than 430, 4 and “inactive”.
The like results for `O=C(CC1CCCCN1c1cc(Cl)nc(-n2ccnc2)n1)NCc1ccc2c(c1)OCO2` (stereo unspecified) were, in that order, 9.31, 8.05, 1100, 5 and “inactive”.
The like results for `O=C(CC1CCCCN1c1ccnc(-n2ccnc2)n1)NCc1ccc([N+](=O)[O-])cc1` (stereo unspecified) were, in that order, 6.77, 6.03, 74, greater than 10 and “inactive”.
Take `O=C(CC1CCCCN1c1ccnc(-n2ccnc2)n1)NCc1ccc2c(c1)OCO2` (stereo unspecified): the negative logarithm of the IC50 (pIC50) in assay [1] was 9.30; in assay [3] it was 8.15. The Ratio IC50 turned out to be 520 in assay [2] and 5 in assay [4]. Moreover, the outcome in assay [5] was inactive.
For the compound `CC(C)CCN1CCN(c2ccnc(-n3ccnc3)n2)C(CC(=O)NCc2ccc3c(c2)OCO3)C1` (stereo unspecified), the pIC50 is 9.00 in assay [1] and 8.00 in assay [3]. In addition, the Ratio IC50 in assay [2] worked out at 1000; in assay [4], 6. Further, in assay [5], the result was inactive.
With `O=C(CC1CCCCN1c1ccnc(-n2ccnc2)n1)NCc1ccc(F)cc1` (stereo unspecified), the figures for the pIC50 in assay [1] and in assay [3] were 8.52 and 6.68, respectively. Also, the Ratio IC50 in assay [2] worked out at 490; in assay [4], 5. For the same compound, in assay [5], the result was inactive.
The corresponding values for `Cc1cc(N2CCCCC2CC(=O)NCc2ccc3c(c2)OCO3)nc(-n2ccnc2)n1` (stereo unspecified) are 8.39, 7.80, 1200, 5 and “inactive”.
The like results for `CC(C)OC(=O)N1CCN(c2ccnc(-n3ccnc3)n2)C(CC(=O)NCc2ccc3c(c2)OCO3)C1` (stereo unspecified) were, in that order, 9.00, 7.62, 800, 4 and “inactive”.
For `O=C(CC1CN(c2cccc(F)n2)CCN1c1ccnc(-n2ccnc2)n1)NCc1ccc2c(c1)OCO2` (stereo unspecified), the pIC50 is 9.55 in assay [1] and 8.00 in assay [3]. The Ratio IC50 in assay [2] was found to be 850; in assay [4] it was 6. In addition, the outcome in assay [5] was inactive.
For the compound `COc1ccc(CCNC(=O)CC2CCCCN2c2ccnc(-n3ccnc3)n2)cc1` (stereo unspecified), the pIC50 in assay [1] was 8.46; in assay [3], 7.38. The Ratio IC50 in assay [2] was greater than 1000; in assay [4], 8. For the same compound, the result in assay [5] was inactive.
The like results for `O=C(CC1CCCCN1c1ccnc(-n2ccnc2)n1)NCc1ccco1` (stereo unspecified) were, in that order, 7.20, 6.59, 140, 13 and “inactive”.
The corresponding values for `O=C(CC1CCCCN1c1ccnc(-n2ccnc2)n1)NCc1ccc(C(F)(F)F)cc1` (stereo unspecified) are 6.82, 6.59, 70, 3 and “inactive”.
`O=C(CC1CN(C(=O)Oc2ccccc2)CCN1c1ccnc(-n2ccnc2)n1)NCc1ccc2c(c1)OCO2` (stereo unspecified): the pIC50 in assay [1] is 8.85; in assay [3], 7.80. Also, the Ratio IC50 in assay [2] was 700; in assay [4], 5. For the same compound, in assay [5], the outcome was inactive.
The like results for `O=C(CC1CN(Cc2cccc3ccccc23)CCN1c1ccnc(-n2ccnc2)n1)NCc1ccc2c(c1)OCO2` (stereo unspecified) were, in that order, 7.16, 6.92, 40, 7 and “inactive”.
The corresponding values for `Cc1cc(N2CCN(C)C(CC(=O)NCc3ccc4c(c3)OCO4)C2)nc(-n2ccnc2)n1` (stereo unspecified) are 7.92, 6.47, greater than 350, 72 and “inactive”.
In the case of `O=C(CC1CCCCN1c1cc(-n2ccnc2)ncn1)NCc1ccc2c(c1)OCO2` (stereo unspecified), the pIC50 is 8.00 in assay [1] and 7.00 in assay [3]. The Ratio IC50 in assay [2] is greater than 1000; in assay [4], 19. Also, the outcome in assay [5] was inactive.
Turning to `Cc1cc(N2CCNC(CC(=O)NCc3ccc4c(c3)OCO4)C2)nc(-n2ccnc2)n1` (stereo unspecified), the results for the pIC50 in assay [1] and in assay [3] were 7.00 and less than 6.00, respectively. Also, the outcome in assay [5] was inactive.
The like results for `COC(=O)N1CCN(c2ccnc(-n3ccnc3)n2)[C@H](CC(=O)NCc2ccc3c(c2)OCO3)C1` were, in that order, 7.47, less than 6.00 and “inactive”.

By pIC50 is commonly meant the IC50 on a negative log10 scale, so that one unit is a factor of ten.
